# In ChEMBL document CHEMBL4823277, “Novel chalcone-conjugated, multi-flexible end-group coumarin thiazole hybrids as potential antibacterial repressors against methicillin-resistant Staphylococcus aureus” (Eur J Med Chem, 2021):
# Calls of active or inactive are those of the source. The rule behind the calls is not given here.
# Columns and labels:
# Staphylococcus aureus [1] = experiment: Antibacterial activity against methicillin-resistant Staphylococcus aureus N315 by microbroth dilution method; assay type: functional
# Procedure, shortened: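 Minimum inhibitory concentration against MRSA N315 determined by micro broth dilution in microdilution plates.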
# Enterococcus faecalis [2] = experiment: Antibacterial activity against Enterococcus faecalis by microbroth dilution method; assay type: functional
# Staphylococcus aureus [3] = experiment: Antibacterial activity against Staphylococcus aureus by microbroth dilution method; assay type: functional
# Staphylococcus aureus [4] = experiment: Antibacterial activity against Staphylococcus aureus ATCC 25923 by microbroth dilution method; assay type: functional
# Staphylococcus aureus [5] = experiment: Antibacterial activity against Staphylococcus aureus ATCC 29213 by microbroth dilution method; assay type: functional
# Klebsiella pneumoniae [6] = experiment: Antibacterial activity against Klebsiella pneumonia by microbroth dilution method; assay type: functional
# Escherichia coli [7] = experiment: Antibacterial activity against Escherichia coli by microbroth dilution method; assay type: functional
# Pseudomonas aeruginosa [8] = experiment: Antibacterial activity against Pseudomonas aeruginosa by microbroth dilution method; assay type: functional
# Acinetobacter baumannii = experiment: Antibacterial activity against Acinetobacter baumannii by microbroth dilution method; assay type: functional
# Pseudomonas aeruginosa [9] = experiment: Antibacterial activity against Pseudomonas aeruginosa ATCC 27853 by microbroth dilution method; assay type: functional
# Escherichia coli [10] = experiment: Antibacterial activity against Escherichia coli ATCC 25922 by microbroth dilution method; assay type: functional
# Staphylococcus aureus [11] = experiment: Bactericidal activity against methicillin-resistant Staphylococcus aureus assessed as decrease in viable cells at 4 times MIC measured after 2 hrs by time kill assay; assay type: functional
# Procedure, shortened: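 Time-kill kinetics against MRSA at 4 × MIC. Viable cells were counted as CFU/mL over time, including the 2 h point.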
# L02 = experiment: Cytotoxicity against human L02 cells assessed as effect on cell viability up to 500 ug/ml by MTT assay; assay type: cell-based; settings: dose <=500 µg/ml
# Procedure, shortened: (§1)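 MTT viability assay on human hepatocyte LO2 cells and RAW 264.7 cells. The test hybrid was applied over a rising concentration series up to 500. The read-out was the percentage of living cells.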
# RAW264.7 = experiment: Cytotoxicity against mouse RAW264.7 cells assessed as effect on cell viability up to 500 ug/ml by MTT assay; assay type: cell-based; settings: dose <=500 µg/ml; procedure, shortened: as §1
# Cell membrane = experiment: Induction of membrane permeabilization in methicillin resistant Staphylococcus aureus at 12 times MIC measured after 60 mins by propidium iodide staining based fluorescence assay
# Procedure, shortened: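 PI–DNA fluorescence intensity was followed over time up to and beyond 60 min, compared with an untreated control.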
# Staphylococcus aureus [12] = experiment: Antibacterial activity against methicillin-resistant Staphylococcus aureus up to 50 ug/ml measured after 7 passages by resistance development assay; assay type: functional, organism-based; settings: dose microg/ml <=50
# DNA [13] = experiment: Binding affinity to methicillin-resistant Staphylococcus aureus DNA assessed as maximum absorption peak at 260 nm by UV-vis spectroscopy; assay type: nucleic-acid assay
# DNA [14] = experiment: Binding affinity to methicillin-resistant Staphylococcus aureus DNA assessed as decrease in absorption of compound-DNA complex by UV-vis spectroscopy; assay type: nucleic-acid assay
# DNA [15] = experiment: Binding affinity to methicillin-resistant Staphylococcus aureus DNA assessed as compound-DNA interaction causing DNA replication blockage by neutral red uptake assay; assay type: nucleic-acid assay
# Enterococcus faecalis [16] = experiment: Potentiation of norfloxacin-induced antibacterial activity against Enterococcus faecalis assessed as norfloxacin MIC; assay type: functional
# Klebsiella pneumoniae [17] = experiment: Potentiation of norfloxacin-induced antibacterial activity against Klebsiella pneumoniae assessed as norfloxacin MIC; assay type: functional
# Escherichia coli [18] = experiment: Potentiation of norfloxacin-induced antibacterial activity against Escherichia coli assessed as norfloxacin MIC; assay type: functional
# Staphylococcus aureus [19] = experiment: Synergistic antibacterial activity against methicillin resistant Staphylococcus aureus N315 assessed as fractional inhibitory concentration index in presence of norfloxacin; assay type: functional
# Enterococcus faecalis [20] = experiment: Indifferent antibacterial activity against Enterococcus faecalis assessed as fractional inhibitory concentration index in presence of norfloxacin; assay type: functional
# Klebsiella pneumoniae [21] = experiment: Additive antibacterial activity against Klebsiella pneumoniae assessed as fractional inhibitory concentration index in presence of norfloxacin; assay type: functional
# Escherichia coli [22] = experiment: Additive antibacterial activity against Escherichia coli assessed as fractional inhibitory concentration index in presence of norfloxacin; assay type: functional
SMILES,MIC (Staphylococcus aureus [1]),MIC (Enterococcus faecalis [2]),MIC (Staphylococcus aureus [3]),MIC (Staphylococcus aureus [4]),MIC (Staphylococcus aureus [5]),MIC (Klebsiella pneumoniae [6]),MIC (Escherichia coli [7]),MIC (Pseudomonas aeruginosa [8]),MIC (Acinetobacter baumannii),MIC (Pseudomonas aeruginosa [9]),MIC (Escherichia coli [10]),also measured
O=C(COc1ccc2c(CN(CCO)CCO)cc(=O)oc2c1)c1nccs1,20 µM,316 µM,316 µM,633 µM,1270 µM,316 µM,316 µM,633 µM,633 µM,1270 µM,633 µM,–
O=C(/C(=C/c1ccc(Cl)cc1)Oc1ccc2c(CN(CCO)CCO)cc(=O)oc2c1)c1nccs1,121 µM,243 µM,243 µM,243 µM,243 µM,486 µM,486 µM,61 µM,243 µM,243 µM,486 µM,–
COc1ccc(/C=C(\Oc2ccc3c(CN(CCO)CCO)cc(=O)oc3c2)C(=O)c2nccs2)cc1,4 µM,61 µM,61 µM,122 µM,122 µM,61 µM,15 µM,122 µM,244 µM,244 µM,244 µM,Activity (Staphylococcus aureus [11]): <10 CFU/ml; Activity (L02): Non-Toxic; Activity (RAW264.7): Non-Toxic; Activity (Cell membrane): Active; Activity (Staphylococcus aureus [12]): Active; Activity (DNA [13]): Active; Activity (DNA [14]): Active; Activity (DNA [15]): Active; MIC (Enterococcus faecalis [16]): 1.906 10^-3mM; MIC (Klebsiella pneumoniae [17]): 0.953 10^-3mM; MIC (Escherichia coli [18]): 0.234 10^-3mM; fractional inhibitory concentration index (FICI) (Staphylococcus aureus [19]): 0.45; fractional inhibitory concentration index (FICI) (Enterococcus faecalis [20]): 1.34; fractional inhibitory concentration index (FICI) (Klebsiella pneumoniae [21]): 0.58; fractional inhibitory concentration index (FICI) (Escherichia coli [22]): 0.51
O=C(/C(=C/c1ccccc1)Oc1ccc2c(CN(CCO)CCO)cc(=O)oc2c1)c1nccs1,130 µM,130 µM,260 µM,1040 µM,1040 µM,1040 µM,1040 µM,520 µM,1040 µM,520 µM,260 µM,–
Cc1ccc2c(/C=C(\Oc3ccc4c(CN(CCO)CCO)cc(=O)oc4c3)C(=O)c3nccs3)c[nH]c2c1,117 µM,15 µM,29 µM,7 µM,117 µM,235 µM,235 µM,117 µM,117 µM,59 µM,235 µM,–
O=C(/C(=C/c1ccc(Cl)cc1Cl)Oc1ccc2c(CN(CCO)CCO)cc(=O)oc2c1)c1nccs1,7 µM,228 µM,228 µM,456 µM,456 µM,228 µM,228 µM,114 µM,114 µM,228 µM,456 µM,–
Cc1ccc(/C=C(\Oc2ccc3c(CN(CCO)CCO)cc(=O)oc3c2)C(=O)c2nccs2)cc1,63 µM,63 µM,126 µM,63 µM,126 µM,63 µM,16 µM,253 µM,253 µM,505 µM,126 µM,–
